ChEMBL document CHEMBL1123837, “1-Amino-substituted 4-methyl-5H-pyrido[3',4':4,5]pyrrolo[3,2-c]pyridines: a new class of antineoplastic agents” (J Med Chem, 1987)
Active and inactive are the calls of the source. The rule behind the calls is not given here.

Legend:
[1] = tested on: L1210; assay: In vitro cytotoxicity against L1210 cells was determined after 48 hours of incubation; type: functional, Mus musculus; conditions: Mus musculus, L1210, 48 h; read-out: ID50 (the source's name)
Procedure, shortened: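 Exponentially growing L1210 cells were cultured in RPMI 1640 with 2 mM glutamine, penicillin/streptomycin and 10% fetal calf serum, under 5% CO2 at 37 °C. Drugs dissolved in distilled water were added to cells at 0.8 × 10^5 cells/mL for 48 h, then cells were counted. ID50 was estimated by regression of dose-response data, as the mean of two values from two independent experiments.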

[2] = tested on: Calf thymus DNA; assay: Binding affinity for DNA by ethidium bromide displacement assay; type: nucleic-acid assay; conditions: Bos taurus
Procedure, shortened: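 Competitive ethidium bromide displacement with calf thymus DNA at 10 µg/mL in 20 mM Na phosphate buffer, 0.1 M NaCl, 1 mM EDTA, pH 7.4. The apparent DNA affinity constant is given in 10^6 M^-1 ± standard deviation, from 6 values across two independent experiments.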

[3] = tested on: Mus musculus; assay: In vivo antitumor activity was determined against P388 leukemia cells expressed as treated/control at the dose of (5-50)mg/kg; IA = Inactive; type: functional, organism-based
Procedure, shortened: (§1)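 Following NCI protocols, 10^6 viable P388 leukemia cells were inoculated ip on day 0 into male or female CDF1 hybrid mice, 10 per test group. Compounds in distilled water were given ip (0.1 mL/10 g body weight) at various doses on days 1–5. T/C = median survival day of treated / median survival day of negative controls × 100.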

[4] = tested on: Mus musculus; assay: In vivo antitumor activity was determined against P388 leukemia cells expressed as treated/control at the dose of (5-100)mg/kg (nontoxic at highest dose tested.); IA = Inactive; type: functional, organism-based; procedure, shortened: as §1
[5] = tested on: Mus musculus; assay: In vivo antitumor activity was determined against P388 leukemia cells expressed as treated/control at the dose of (1.25-80)mg/kg; IA = Inactive; type: functional, organism-based; procedure, shortened: as §1
[6] = tested on: Mus musculus; assay: In vivo antitumor activity was evaluated on L1210 leukemia model and median survival day was determined at 1.25 mg/kg dosage concentration; type: functional
Procedure, shortened: (§2)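 L1210 leukemia, 10^5 viable cells inoculated ip on day 0 into CDF1 hybrid male or female mice, 10 mice per group. Compounds were given ip in distilled water (0.1 mL/10 g body weight) on days 1-5. Vehicle controls were treated the same way. NCI protocols were followed. T/C = median survival day of treated mice / median survival day of vehicle controls × 100.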

[7] = tested on: Mus musculus; assay: In vivo antitumor activity was evaluated on L1210 leukemia model and percent of treated/control of tumor cells was determined at 50 mg/kg dosage concentration; type: functional
Procedure, shortened: as §1, with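 “10^5” for “10^6”, “L1210” for “P388”, “dosed” for “given”, “daily” for “at various doses”, “treated mice” for “treated”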

[8] = tested on: Mus musculus; assay: In vivo antitumor activity was evaluated on L1210 leukemia model and percent of treated/control of tumor cells was determined at 40 mg/kg dosage concentration; type: functional
Procedure, shortened: as §1, with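 “10^5” for “10^6”, “L1210” for “P388”, “dosed” for “given”, “daily” for “at various doses”, “treated mice” for “treated”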

[9] = tested on: Mus musculus; assay: In vivo antitumor activity was evaluated on L1210 leukemia model and number of survivors (animals) was determined at 10 mg/kg dosage concentration; number of survivors given as 3/10; type: functional; procedure, shortened: as §2
[10] = tested on: Mus musculus; assay: In vivo antitumor activity was determined against P388 leukemia cells expressed as treated/control at the dose of 20 mg/kg; type: functional; procedure, shortened: as §1
[11] = tested on: Mus musculus; assay: In vivo antitumor activity was evaluated on L1210 leukemia model and number of survivors (animals) was determined at 40 mg/kg dosage concentration; number of survivors given as 0/10; type: functional; procedure, shortened: as §2
[12] = tested on: Mus musculus; assay: In vivo antitumor activity was evaluated on L1210 leukemia model and weight change in tumors was determined at 5 mg/kg dosage concentration; type: functional
[13] = tested on: Mus musculus; assay: In vivo antitumor activity was evaluated on L1210 leukemia model and number of survivors (animals) was determined at 5 mg/kg dosage concentration; number of survivors given as 0/10; type: functional; procedure, shortened: as §2
[14] = tested on: Mus musculus; assay: In vivo antitumor activity was evaluated on L1210 leukemia model and median survival day was determined at 20 mg/kg dosage concentration; type: functional; procedure, shortened: as §2
[15] = tested on: Mus musculus; assay: In vivo antitumor activity was determined against P388 leukemia cells expressed as number of animals survived; type: functional
Procedure, shortened: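 P388 leukemia, 10^6 viable cells inoculated ip on day 0 into CDF1 hybrid male or female mice, 10 mice per group. Compounds were given ip in distilled water (0.1 mL/10 g body weight) at various doses on days 1-5. Vehicle controls were treated the same way. NCI protocols were followed.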

[16] = tested on: Mus musculus; assay: In vivo antitumor activity was evaluated on L1210 leukemia model and percent of treated/control of tumor cells was determined at 20 mg/kg dosage concentration; type: functional; procedure, shortened: as §2
[17] = tested on: Mus musculus; assay: In vivo antitumor activity was determined against P388 leukemia cells expressed as treated/control at the dose of 50 mg/kg; type: functional; procedure, shortened: as §1
[18] = tested on: Mus musculus; assay: In vivo antitumor activity was evaluated on L1210 leukemia model and median survival day was determined at 50 mg/kg dosage concentration; type: functional; procedure, shortened: as §2
[19] = tested on: Mus musculus; assay: In vivo antitumor activity was evaluated on L1210 leukemia model and median survival day was determined at 5 mg/kg dosage concentration; type: functional; procedure, shortened: as §2
[20] = tested on: Mus musculus; assay: In vivo antitumor activity was evaluated on L1210 leukemia model and weight change in tumors was determined at 1.25 mg/kg dosage concentration; type: functional
[21] = tested on: Mus musculus; assay: In vivo antitumor activity was evaluated on L1210 leukemia model and number of survivors (animals) was determined at 20 mg/kg dosage concentration; number of survivors given as 0/10; type: functional; procedure, shortened: as §2
[22] = tested on: Mus musculus; assay: In vivo antitumor activity was determined against P388 leukemia cells expressed as treated/control at the dose of 10 mg/kg; type: functional; procedure, shortened: as §1
[23] = tested on: Mus musculus; assay: In vivo antitumor activity was evaluated on L1210 leukemia model and percent of treated/control of tumor cells was determined at 1.25 mg/kg dosage concentration; type: functional
Procedure, shortened: as §1, with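 “10^5” for “10^6”, “L1210” for “P388”, “dosed” for “given”, “daily” for “at various doses”, “treated mice” for “treated”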

[24] = tested on: Mus musculus; assay: In vivo antitumor activity was evaluated on L1210 leukemia model and weight change in tumors was determined at 10 mg/kg dosage concentration; type: functional
[25] = tested on: Mus musculus; assay: In vivo antitumor activity was evaluated on L1210 leukemia model and number of survivors (animals) was determined at 50 mg/kg dosage concentration; number of survivors given as 0/10; type: functional; procedure, shortened: as §2
[26] = tested on: Mus musculus; assay: In vivo antitumor activity was evaluated on L1210 leukemia model and percent of treated/control of tumor cells was determined at 10 mg/kg dosage concentration; type: functional
Procedure, shortened: as §1, with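 “10^5” for “10^6”, “L1210” for “P388”, “dosed” for “given”, “daily” for “at various doses”, “treated mice” for “treated”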

[27] = tested on: Mus musculus; assay: In vivo antitumor activity was evaluated on L1210 leukemia model and weight change in tumors was determined at 50 mg/kg dosage concentration; type: functional
[28] = tested on: Mus musculus; assay: In vivo antitumor activity was evaluated on L1210 leukemia model and weight change in tumors was determined at 2.5 mg/kg dosage concentration.; type: functional
[29] = tested on: Mus musculus; assay: In vivo antitumor activity was evaluated on L1210 leukemia model and number of survivors (animals) was determined at 2.5 mg/kg dosage concentration; number of survivors given as 0/10; type: functional; procedure, shortened: as §2
[30] = tested on: Mus musculus; assay: In vivo antitumor activity was evaluated on L1210 leukemia model and percent of treated/control of tumor cells was determined at 5 mg/kg dosage concentration; type: functional
Procedure, shortened: as §1, with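 “10^5” for “10^6”, “L1210” for “P388”, “dosed” for “given”, “daily” for “at various doses”, “treated mice” for “treated”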

[31] = tested on: Mus musculus; assay: In vivo antitumor activity was determined against P388 leukemia cells expressed as treated/control at the dose of 40 mg/kg; type: functional; procedure, shortened: as §1
[32] = tested on: Mus musculus; assay: In vivo antitumor activity was evaluated on L1210 leukemia model and median survival day was determined at 10 mg/kg dosage concentration; type: functional; procedure, shortened: as §2
[33] = tested on: Mus musculus; assay: In vivo antitumor activity was evaluated on L1210 leukemia model and weight change in tumors was determined at 20 mg/kg dosage concentration; type: functional
[34] = tested on: Mus musculus; assay: In vivo antitumor activity was evaluated on L1210 leukemia model and median survival day was determined at 2.5 mg/kg dosage concentration.; type: functional; procedure, shortened: as §2
[35] = tested on: Mus musculus; assay: In vivo antitumor activity was evaluated on L1210 leukemia model and number of survivors (animals) was determined at 1.25 mg/kg dosage concentration; number of survivors given as 0/10; type: functional; procedure, shortened: as §2
[36] = tested on: Mus musculus; assay: In vivo antitumor activity was evaluated on L1210 leukemia model and median survival day was determined at 40 mg/kg dosage concentration; type: functional; procedure, shortened: as §2
[37] = tested on: Mus musculus; assay: In vivo antitumor activity was evaluated on L1210 leukemia model and weight change in tumors was determined at 40 mg/kg dosage concentration; type: functional
[38] = tested on: Mus musculus; assay: In vivo antitumor activity was evaluated on L1210 leukemia model and percent of treated/control of tumor cells was determined at 2.5 mg/kg dosage concentration.; type: functional
Procedure, shortened: as §1, with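 “10^5” for “10^6”, “L1210” for “P388”, “dosed” for “given”, “daily” for “at various doses”, “treated mice” for “treated”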

[39] = tested on: Mus musculus; assay: In vivo antitumor activity was determined against P388 leukemia cells expressed as treated/control at the dose of (2.5-40)mg/kg(nontoxic at highest dose tested.); IA = Inactive; type: functional, organism-based; procedure, shortened: as §1

In the case of `CCN(CC)CCCNc1nccc2c1c1cnccc1n2C`, the IC50 [1] is reported as 1.6 µM, the K aff [2] is reported as 17000 M⁻¹ and the T/C [3] is reported as “inactive”.
In the case of `CCN(CC)CCCCNc1ncc(C)c2c1c1cnccc1n2C`, the T/C [4] is reported as “inactive” and the K aff [2] is reported as 40000 M⁻¹.
`Cc1c[nH]c(NCCCN2CCN(C)CC2)c2c3cnccc3nc1-2` was tested, and the IC50 [1] was 59 µM, the K aff [2] was 27000 M⁻¹ and the T/C [5] was “inactive”.
`Cc1c[nH]c(NCCCN(C)C)c2c3cnccc3nc1-2` was tested, and the Median survival day [6] was 11.75, the T/C [7] was 89% and the T/C [8] was 100%. It also gave a Survivors [9] of 3, a T/C [10] of 186 and a Survivors [11] of 0. It also gave a Weight changes [12] of 0.3 g, a Survivors [13] of 0 and a Median survival day [14] of 15.6. The Survivors [15] was 1, the IC50 [1] was 0.16 µM and the T/C [16] was 169.5%. The T/C [17] was 181, the Median survival day [18] was 8.2 and the Median survival day [19] was 14. It also gave a Weight changes [20] of 0.3 g, a Survivors [21] of 0 and a T/C [22] of 156. It also gave a K aff [2] of 20000 M⁻¹, a T/C [23] of 127.5% and a Weight changes [24] of 0.5 g. It also gave a Survivors [25] of 0, a T/C [26] of 177% and a Weight changes [27] of -2.4 g. It also gave a Weight changes [28] of 0.3 g, a Survivors [29] of 0 and a T/C [30] of 152%. It also gave a T/C [31] of 184, a Median survival day [32] of 16.25 and a Weight changes [33] of -1.7 g. For the same molecule, the Median survival day [34] was 12.9, the Survivors [35] was 0 and the Median survival day [36] was 9.25. For the same molecule, the Weight changes [37] was -1.1 g and the T/C [38] was 140%.
In the case of `Cc1cnc(NCCCN2CCOCC2)c2c3cnccc3n(C)c12`, the IC50 [1] is reported as 5.3 µM, the T/C [39] is reported as “inactive” and the K aff [2] is reported as 30000 M⁻¹.
